Converted amounts (≈) assume the structure as drawn. The source made the active and inactive calls. The rule behind the calls is not given here.
system: Helicobacter pylori; experiment: Antimicrobial activity against Helicobacter pylori ATCC 700392; format: functional; settings: not given

SMILES	MBC [µg/mL]
CC1(C)CC[C@@]23CC[C@]4(C)[C@@](C=C[C@@H]5[C@@]6(C)CC[C@@H](O)C(C)(C)[C@@H]6CC[C@]54C)(OC2=O)[C@@H]3C1	> 128
CC1(C)CC[C@]2(C(=O)O)CC[C@]3(C)C(=C2C1)C=C[C@@H]1[C@@]2(C)CC[C@@H](O)C(C)(C)[C@@H]2CC[C@]13C	128 (≈ 282 µM)

system: not listed separately; experiment: Cytotoxicity against human HepG2(2.2.15) cells after 3 days by MTS assay; format: functional, cell-based; settings: HepG2 2.2.15, 72 h
Outline: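 HepG2 2.2.15 cells exposed for 3 days to 2-fold serial dilutions, 1.25–40 μg/mL. Viability read by MTS assay, in triplicate. Expressed as percentage of untreated control. Fluorouracil as positive control.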

SMILES	IC50 [µM]
CC1(C)CC[C@@]23CC[C@]4(C)[C@@](C=C[C@@H]5[C@@]6(C)CC[C@@H](O)C(C)(C)[C@@H]6CC[C@]54C)(OC2=O)[C@@H]3C1	> 50
CC1(C)CC[C@]2(C(=O)O)CC[C@]3(C)C(=C2C1)C=C[C@@H]1[C@@]2(C)CC[C@@H](O)C(C)(C)[C@@H]2CC[C@]13C	> 50

system: Hepatitis B virus; experiment: Antiviral activity against Hepatitis B virus infected in human HepG2(2.2.15) cells assessed as reduction of HBsAg secretion by enzyme immunoassay; format: functional, organism-based; settings: not given
Outline: (§1)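 HepG2 2.2.15 cells grown in modified Eagle's medium with 10% FBS, no antibiotics, 37 °C, 5% CO2. Confluent cultures treated at nontoxic concentrations in medium with 2% FBS, renewed every 3 days. Medium collected at day 6; HBsAg and HBeAg measured by enzyme immunoassay. Values relative to 0.1% DMSO control. IFN-alpha as positive control.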

SMILES	inhibition
CC1(C)CC[C@@]23CC[C@]4(C)[C@@](C=C[C@@H]5[C@@]6(C)CC[C@@H](O)C(C)(C)[C@@H]6CC[C@]54C)(OC2=O)[C@@H]3C1	inactive
CC1(C)CC[C@]2(C(=O)O)CC[C@]3(C)C(=C2C1)C=C[C@@H]1[C@@]2(C)CC[C@@H](O)C(C)(C)[C@@H]2CC[C@]13C	inactive

system: Hepatitis B virus; experiment: Antiviral activity against Hepatitis B virus infected in human HepG2(2.2.15) cells assessed as reduction of HBeAg secretion by enzyme immunoassay; format: functional, organism-based; settings: not given; outline: as §1

SMILES	inhibition
CC1(C)CC[C@@]23CC[C@]4(C)[C@@](C=C[C@@H]5[C@@]6(C)CC[C@@H](O)C(C)(C)[C@@H]6CC[C@]54C)(OC2=O)[C@@H]3C1	inactive
CC1(C)CC[C@]2(C(=O)O)CC[C@]3(C)C(=C2C1)C=C[C@@H]1[C@@]2(C)CC[C@@H](O)C(C)(C)[C@@H]2CC[C@]13C	inactive

system: AGS; experiment: Cytotoxicity against human AGS cells; format: functional, cell-based; settings: not given

SMILES	IC50 [µM]
CC1(C)CC[C@@]23CC[C@]4(C)[C@@](C=C[C@@H]5[C@@]6(C)CC[C@@H](O)C(C)(C)[C@@H]6CC[C@]54C)(OC2=O)[C@@H]3C1	9
CC1(C)CC[C@]2(C(=O)O)CC[C@]3(C)C(=C2C1)C=C[C@@H]1[C@@]2(C)CC[C@@H](O)C(C)(C)[C@@H]2CC[C@]13C	> 50

system: Enterococcus faecalis; experiment: Antimicrobial activity against Enterococcus faecalis ATCC 29212 after 24 hrs by broth microdilution method; format: functional, organism-based; settings: not given
Outline: (§2)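 MIC by broth microdilution per CLSI guidelines. Strains grown on nutrient agar at 37 °C for 24 h. Inoculum prepared in normal saline against a 0.5 McFarland standard, final density 5 × 10^5 cfu/mL. Compounds dissolved in DMSO, then nutrient broth. 2-fold serial dilutions from 128 down to 0.25 μg/mL. Ampicillin column as positive control.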

MIC	SMILES
inactive	CC1(C)CC[C@@]23CC[C@]4(C)[C@@](C=C[C@@H]5[C@@]6(C)CC[C@@H](O)C(C)(C)[C@@H]6CC[C@]54C)(OC2=O)[C@@H]3C1
inactive	CC1(C)CC[C@]2(C(=O)O)CC[C@]3(C)C(=C2C1)C=C[C@@H]1[C@@]2(C)CC[C@@H](O)C(C)(C)[C@@H]2CC[C@]13C

system: Listeria monocytogenes; experiment: Antimicrobial activity against Listeria monocytogenes ATCC 7644 after 24 hrs by broth microdilution method; format: functional, organism-based; settings: not given; outline: as §2

MIC	SMILES
inactive	CC1(C)CC[C@@]23CC[C@]4(C)[C@@](C=C[C@@H]5[C@@]6(C)CC[C@@H](O)C(C)(C)[C@@H]6CC[C@]54C)(OC2=O)[C@@H]3C1
inactive	CC1(C)CC[C@]2(C(=O)O)CC[C@]3(C)C(=C2C1)C=C[C@@H]1[C@@]2(C)CC[C@@H](O)C(C)(C)[C@@H]2CC[C@]13C

system: Pseudomonas aeruginosa; experiment: Antimicrobial activity against Pseudomonas aeruginosa ATCC 27853 after 24 hrs by broth microdilution method; format: functional, organism-based; settings: not given; outline: as §2

MIC	SMILES
inactive	CC1(C)CC[C@@]23CC[C@]4(C)[C@@](C=C[C@@H]5[C@@]6(C)CC[C@@H](O)C(C)(C)[C@@H]6CC[C@]54C)(OC2=O)[C@@H]3C1
inactive	CC1(C)CC[C@]2(C(=O)O)CC[C@]3(C)C(=C2C1)C=C[C@@H]1[C@@]2(C)CC[C@@H](O)C(C)(C)[C@@H]2CC[C@]13C

system: Salmonella enterica subsp. enterica; experiment: Antimicrobial activity against Salmonella enterica ATCC 13311 after 24 hrs by broth microdilution method; format: functional, organism-based; settings: not given; outline: as §2

MIC	SMILES
inactive	CC1(C)CC[C@@]23CC[C@]4(C)[C@@](C=C[C@@H]5[C@@]6(C)CC[C@@H](O)C(C)(C)[C@@H]6CC[C@]54C)(OC2=O)[C@@H]3C1
inactive	CC1(C)CC[C@]2(C(=O)O)CC[C@]3(C)C(=C2C1)C=C[C@@H]1[C@@]2(C)CC[C@@H](O)C(C)(C)[C@@H]2CC[C@]13C

system: Escherichia coli; experiment: Antimicrobial activity against Escherichia coli ATCC 35150 after 24 hrs by broth microdilution method; settings: not given

MIC	SMILES
inactive	CC1(C)CC[C@@]23CC[C@]4(C)[C@@](C=C[C@@H]5[C@@]6(C)CC[C@@H](O)C(C)(C)[C@@H]6CC[C@]54C)(OC2=O)[C@@H]3C1
inactive	CC1(C)CC[C@]2(C(=O)O)CC[C@]3(C)C(=C2C1)C=C[C@@H]1[C@@]2(C)CC[C@@H](O)C(C)(C)[C@@H]2CC[C@]13C
